Data on 8 molecules can be found in ChEMBL document CHEMBL4138311, “Antitumorigenic Properties of Omega-3 Endocannabinoid Epoxides” (J Med Chem, 2018).

The subject of data set [1] is 143B. The experiment in a line: Cytotoxicity against human 143B cells assessed as reduction in cell viability at 25 uM after 24 hrs by cell-titer blue assay. It counts as functional, cell-based.
The subject of data set [2] is 143B. The experiment in a line: Cytotoxicity against human 143B cells assessed as reduction in cell viability at 12.5 uM after 24 hrs by cell-titer blue assay. The data set is classed as functional, cell-based.
Data set [3] deals with MG-63. Description: Induction of apoptosis in human MG63 cells at 12.5 by Annexin V-FITC/propidium iodide double staining based flow cytometry relative to control. It counts as functional.
The test system of data set [4] is HUVEC. The experiment in a line: Cytotoxicity against HUVEC assessed as reduction in cell viability at 1 uM after 24 hrs by cell-titer blue assay. It counts as cell-based. Particulars: human.
The test system of data set [5] is 143B. The experiment in a line: Antimigratory activity in human 143B cells at 5 uM measured after 10 hrs in presence of CB1 receptor antagonist rimonabant by wound-healing assay. It counts as functional, cell-based.
For data set [6], the system named is HUVEC. The experiment in a line: Anti-angiogenic activity in HUVEC assessed as inhibition of tube formation at 0.5 to 1 uM after 5 hrs by fluorescent microscopy based matrigel assay. The data set is classed as functional, cell-based. Particulars: Homo sapiens. In short, it runs like this:
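HUVEC at passage 2 were grown to 80% confluency, and 15,000 cells were plated on Matrigel pre-set 1 h at 37 °C. Cells got vehicle, 0.5 or 1 μM compound, with no-matrix and vinblastine controls, in duplicate wells for 5 h at 37 °C. After washing, cells were stained 30 min at 37 °C. Fluorescence images were scored for tube formation with an angiogenesis analyzer.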

Data set [7] has as its target Cannabinoid receptor 1 (Homo sapiens, UniProt P21554). The experiment in a line: Agonist activity at N-terminal FLAG-tagged human CB1 receptor transfected in human HTLA cells assessed as induction of beta-arrestin-recruitment after 8 to 14 hrs by bright-glo luminescence based assay. The data set is classed as functional, cell-based. The method in brief:
(§1)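 HTLA cells (DMEM, 10% FBS, puromycin 2 μg/mL, hygromycin B 100 μg/mL) were seeded at 20,000 per well on poly-L-lysine and transfected after 18–24 h with CNR1 or CNR2 Tango plasmid, 0.1 μg/well. After 36–48 h they were starved 4 h in 1% dialyzed FBS, or 30 min with 1 μM AUDA for epoxides. Log-dose compound was added for 8–14 h, then Bright-Glo luminescence read. RLU was normalized to % receptor response and fitted to a dose-response curve.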

Data set [8] relates to 143B. Description: Antimigratory activity in human 143B cells at 5 uM measured after 10 hrs by wound-healing assay. The data set is classed as functional, cell-based. The method in brief: (§2)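 A confluent monolayer of HOS, 143B or MG63 cells (DMEM, 10% FBS) was scratched with a pipette tip, then given fresh medium with 5 μM compound or vehicle at 37 °C, 5% CO₂. Images were taken every 2 h and wound area normalized to 100% at 0 h. Results are the ratio of wound remaining, treated to control, at 6 and 10 h.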

Data set [9] deals with HOS. Description: Cell cycle arrest in human HOS cells assessed as accumulation at G2 phase after 24 hrs by propidium iodide-staining based flow cytometry (reference value: 15.1 +/- 0.97%). The data set is classed as functional.
Data set [10] concerns 143B. The experiment in a line: Induction of apoptosis in human 143B cells at 12.5 by Annexin V-FITC/propidium iodide double staining based flow cytometry relative to control. The data set is classed as functional.
In data set [11] the test system is HOS. The experiment in a line: Cell cycle arrest in human HOS cells assessed as accumulation at G1 phase after 24 hrs by propidium iodide-staining based flow cytometry (reference value: 47.8 +/- 0.7%). It counts as functional.
The target in data set [12] is T1, Fatty-acid amide hydrolase 1 (Sus scrofa, UniProt Q9TUI8).
T1 sequence (Q9TUI8 whole entry): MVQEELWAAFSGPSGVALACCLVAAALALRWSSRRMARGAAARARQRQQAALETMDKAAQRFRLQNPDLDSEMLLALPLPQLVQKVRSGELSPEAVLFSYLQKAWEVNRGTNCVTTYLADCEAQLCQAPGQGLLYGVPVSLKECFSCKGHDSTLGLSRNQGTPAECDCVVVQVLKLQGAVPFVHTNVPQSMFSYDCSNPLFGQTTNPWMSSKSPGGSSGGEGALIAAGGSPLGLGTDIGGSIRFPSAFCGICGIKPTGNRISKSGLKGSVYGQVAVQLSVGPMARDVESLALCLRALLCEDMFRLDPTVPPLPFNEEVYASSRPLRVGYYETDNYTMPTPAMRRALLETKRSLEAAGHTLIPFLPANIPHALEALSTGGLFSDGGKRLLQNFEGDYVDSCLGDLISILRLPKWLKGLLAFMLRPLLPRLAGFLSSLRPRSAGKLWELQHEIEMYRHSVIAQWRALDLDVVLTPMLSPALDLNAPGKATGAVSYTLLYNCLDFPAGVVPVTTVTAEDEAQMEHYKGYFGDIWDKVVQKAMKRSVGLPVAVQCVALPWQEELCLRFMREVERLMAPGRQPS
The experiment in a line: Drug metabolism in pig forebrain membranes assessed as FAAH-mediated 10,11-EDP formation by measuring hydrolysis rate per mg protein at 20 uM after 40 mins by LC-MS/MS analysis. The data set is classed as ADME, cell membranes, Membrane. In short, it runs like this: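 Each 0.5 mL reaction held 5 µg membrane protein in the same buffer with 20 µM amide. Reactions were stopped at 40 min with methanol containing 1 mM PMSF and centrifuged. The supernatant was run on C18 LC-MS/MS, negative ESI, MRM for 10,11-EDP (m/z 343.0).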

The target of data set [13] is Cannabinoid receptor 2 (Homo sapiens, UniProt P34972). Description: Agonist activity at N-terminal FLAG-tagged human CB2 receptor transfected in human HTLA cells assessed as induction of beta-arrestin-recruitment after 8 to 14 hrs by bright-glo luminescence based assay. The data set is classed as functional, cell-based. The method in brief: as §1
Data set [14] concerns 143B. Description: Induction of apoptosis in human 143B cells at 12.5 in presence of rimonabant by Annexin V-FITC/propidium iodide double staining based flow cytometry relative to control. The data set is classed as functional.
Data set [15] concerns 143B. Description: Cell cycle arrest in human 143B cells assessed as accumulation at G1 phase after 24 hrs by propidium iodide-staining based flow cytometry (reference value: 56.2 +/- 2.7%). It counts as functional.
Data set [16] deals with MG-63. The experiment in a line: Cell cycle arrest in human MG63 cells assessed as accumulation at S phase after 24 hrs by propidium iodide-staining based flow cytometry (reference value: 20.2 +/- 1.8%). The data set is classed as functional.
The subject of data set [17] is 143B. The experiment in a line: Induction of apoptosis in human 143B cells at 12.5 in presence of AM 630 by Annexin V-FITC/propidium iodide double staining based flow cytometry relative to control. The data set is classed as functional.
Data set [18] deals with MG-63. Description: Cell cycle arrest in human MG63 cells assessed as accumulation at G1 phase after 24 hrs by propidium iodide-staining based flow cytometry (reference value: 62.9 +/- 1.8%). It counts as functional.
Data set [19] has as its system 143B. The experiment in a line: Cell cycle arrest in human 143B cells assessed as accumulation at S phase after 24 hrs by propidium iodide-staining based flow cytometry (reference value: 26.6 +/- 0.4%). It counts as functional.
In data set [20] the test system is 143B. Description: Cell cycle arrest in human 143B cells assessed as accumulation at G2 phase after 24 hrs by propidium iodide-staining based flow cytometry (reference value: 17.2 +/- 2.3%). The data set is classed as functional.
Data set [21] deals with HOS. The experiment in a line: Cell cycle arrest in human HOS cells assessed as accumulation at S phase after 24 hrs by propidium iodide-staining based flow cytometry (reference value: 37.1 +/- 1.6%). The data set is classed as functional.
Data set [22] relates to MG-63. The experiment in a line: Cell cycle arrest in human MG63 cells assessed as accumulation at G2 phase after 24 hrs by propidium iodide-staining based flow cytometry (reference value: 16.9 +/- 0.01%). The data set is classed as functional.
In data set [23] the test system is HOS. Description: Induction of apoptosis in human HOS cells at 12.5 by Annexin V-FITC/propidium iodide double staining based flow cytometry relative to control. It counts as functional.
Data set [24] deals with HOS. Description: Antimigratory activity in human HOS cells at 5 uM after 6 to 10 hrs by wound-healing assay. It counts as functional, cell-based. In short, it runs like this: as §2
Data set [25] deals with MG-63. Description: Antimigratory activity in human MG63 cells at 5 uM measured after 6 hrs by wound-healing assay. The data set is classed as functional, cell-based. In short, it runs like this: as §2
Data set [26] deals with MG-63. Description: Antimigratory activity in human MG63 cells at 5 uM measured after 10 hrs by wound-healing assay. It counts as functional, cell-based. The method in brief: as §2

The source made the active and inactive calls. The rule behind the calls is not given here.

Cannabinoid receptor 1, sequence (P21554 whole entry): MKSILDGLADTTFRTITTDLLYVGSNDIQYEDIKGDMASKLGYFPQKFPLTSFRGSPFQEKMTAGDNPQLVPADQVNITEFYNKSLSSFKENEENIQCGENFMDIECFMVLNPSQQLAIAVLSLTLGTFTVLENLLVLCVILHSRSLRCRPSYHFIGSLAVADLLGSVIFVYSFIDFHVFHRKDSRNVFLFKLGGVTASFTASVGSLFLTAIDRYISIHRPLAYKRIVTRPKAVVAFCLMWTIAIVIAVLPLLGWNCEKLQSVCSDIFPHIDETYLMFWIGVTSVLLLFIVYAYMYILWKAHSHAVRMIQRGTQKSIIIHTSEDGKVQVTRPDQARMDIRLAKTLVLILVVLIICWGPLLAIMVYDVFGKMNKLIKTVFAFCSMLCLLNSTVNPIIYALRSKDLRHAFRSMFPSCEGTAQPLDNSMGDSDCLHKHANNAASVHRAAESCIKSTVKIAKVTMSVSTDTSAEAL
Cannabinoid receptor 2, sequence (P34972 whole entry): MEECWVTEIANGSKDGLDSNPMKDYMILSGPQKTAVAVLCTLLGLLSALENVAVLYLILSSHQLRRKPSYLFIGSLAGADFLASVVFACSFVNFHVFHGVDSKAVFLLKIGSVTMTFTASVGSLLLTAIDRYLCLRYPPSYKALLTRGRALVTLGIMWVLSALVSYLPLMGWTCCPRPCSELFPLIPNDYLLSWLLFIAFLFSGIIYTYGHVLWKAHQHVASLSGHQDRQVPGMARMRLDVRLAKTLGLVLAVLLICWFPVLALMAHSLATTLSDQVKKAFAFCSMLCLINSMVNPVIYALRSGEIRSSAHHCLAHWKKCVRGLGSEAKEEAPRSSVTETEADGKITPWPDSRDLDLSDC

As to `CC/C=C\CC1OC1C/C=C\C/C=C\C/C=C\C/C=C\CCC(=O)NCCO` (configuration not stated), the result in data set [1] was Active. The result in [2] was inactive.
Consider `CC/C=C\C/C=C\C/C=C\CC1OC1C/C=C\C/C=C\CCC(=O)NCCO` (configuration not stated), for which the Activity in data set [3] is reported as 26.6%; in data set [4], “Non-Toxic”; in data set [9], 12.4%; in data set [10], 17.92%; in data set [11] it was 67.2%; in data set [14] it was 7.44%. The Activity is on record as 50.7% in data set [15]; 17.9% in data set [16]; 10.9% in data set [17]; 67.7% in data set [18]; 28.9% in [19]; 21.1% in [20]. Moreover, the Activity in data set [21] is listed as 20.3%; in data set [22], 14.4%; in data set [23] it was 31.1%. In addition, the outcome in data set [5] was inactive. Besides, the result in data set [6], in [1], in data set [8] and in data set [2] was Active. Also, the concentration giving a half-maximal response (EC50) in [7] is 0.43 nM; in data set [13], 22.5 nM. The Drug metabolism in [12] is 30 pmol/min.
Consider `CCC1OC1C/C=C\C/C=C\C/C=C\C/C=C\C/C=C\CCC(=O)NCCO` (configuration not stated), for which the outcome in [1] was Active. Besides, in [2], the result was inactive.
For `CC/C=C\C/C=C\C/C=C\CC1OC1C/C=C\C/C=C\CCC(=O)NCCCO` (configuration not stated), the Activity is 15.2% in data set [3]; “Non-Toxic” in data set [4]; 17.1% in data set [9]; 25.7% in data set [10]; 62.2% in [11]; 52.2% in data set [15]. The Activity in data set [16] was found to be 19%; in data set [18] it was 63.5%; in data set [19], 24%; in data set [20], 23.7%; in data set [21], 20.7%; in data set [22] it was 17.5%. The Activity in [23] is reported as 17.1%. Besides, in [6], the outcome was Active.
For `CC/C=C\C/C=C\C/C=C\CC1OC1C/C=C\C/C=C\CCC(=O)NC1CC1` (configuration not stated), the Activity in [3] is listed as 17.1%; in [4], “Non-Toxic”; in data set [9], 15.1%; in data set [10], 21.3%; in data set [11] it was 54.4%; in data set [15], 54.2%. The Activity is given as 23.1% in [16]; 59.6% in data set [18]; 22.9% in data set [19]; 22.9% in [20]; 30.5% in data set [21]; 16.9% in [22]. The molecule also had an Activity in [23] of 27.2%. Besides, in data set [6], the result was Active. The Drug metabolism in [12] was found to be 5.17 pmol/min.
On to `CC/C=C\C/C=C\CC1OC1C/C=C\C/C=C\C/C=C\CCC(=O)NCCO` (configuration not stated), for which the Activity in data set [3] is recorded as 16.9%; in data set [10], 9.95%; in [14], 13.03%; in [17] it was 9.2%; in data set [23], 19.6%. Also, the result in data set [24], in data set [25] and in [8] was inactive. For the same molecule, the result in data set [1], in data set [26] and in [2] was Active.
`CC/C=C\C/C=C\C/C=C\CC1OC1C/C=C\C/C=C\CCC(=O)NC(C)CO` (configuration not stated): the Activity in data set [3] was 17.5%; in data set [4], “Non-Toxic”; in [9], 20%; in [10], 18.8%; in [11] it was 55.8%; in data set [15] it was 50.1%. Besides, the Activity was found to be 10.8% in data set [16]; 76.7% in data set [18]; 41.8% in data set [19]; 8.1% in [20]; 24.3% in data set [21]; 12.5% in data set [22]. In data set [23], this molecule came in with an Activity of 20.2%. In data set [6], the outcome was Active. In addition, the Drug metabolism in [12] came to 0.99 pmol/min.
As to `CC/C=C\C/C=C\C/C=C\C/C=C\CC1OC1C/C=C\CCC(=O)NCCO` (configuration not stated), the Activity in data set [3] worked out at 16.4%; in data set [10], 8.75%; in [14], 14.6%; in [17], 10.1%; in data set [23] it was 17.1%. For the same molecule, the result in [24] and in data set [8] was inactive. Moreover, the result in data set [1], in data set [26] and in [2] was Active.
